Source: ChEMBL document CHEMBL3227941, “3-Substituted adenines. In vitro enzyme inhibition and antiviral activity” (J Med Chem, 1979)
Calls of active or inactive are those of the source. The rule behind the calls is not given here.

Key:
[1] = tested on: Human alphaherpesvirus 1; test: Antiviral activity against HSV1 infected in African green monkey BSC-1 cells assessed as inhibition of virus multiplication at 12 ug/ml after 96 hrs by plaque reduction assay; type: functional; conditions: Human alphaherpesvirus 1, BSC-1, 96 h
[2] = tested on: Human alphaherpesvirus 1; test: Antiviral activity against HSV1 infected in African green monkey BSC-1 cells assessed as inhibition of virus multiplication at 6 ug/ml after 96 hrs by plaque reduction assay; type: functional; conditions: Human alphaherpesvirus 1, BSC-1, 96 h
[3] = tested on: Vaccinia virus; test: Antiviral activity against Vaccinia virus infected in African green monkey BSC-1 cells assessed as inhibition of virus multiplication at 50 ug/ml after 96 hrs by plaque reduction assay; type: functional; conditions: Orthopoxvirus vaccinia, BSC-1, 96 h
[4] = target: T1, Dopamine beta-hydroxylase (Bos taurus, UniProt P15101); test: Inhibition of bovine adrenal medullae dopamine-beta-hydroxylase; design: species or system Adrenal medulla; conditions: read-out: I50 (converted)
T1 sequence (P15101 whole entry): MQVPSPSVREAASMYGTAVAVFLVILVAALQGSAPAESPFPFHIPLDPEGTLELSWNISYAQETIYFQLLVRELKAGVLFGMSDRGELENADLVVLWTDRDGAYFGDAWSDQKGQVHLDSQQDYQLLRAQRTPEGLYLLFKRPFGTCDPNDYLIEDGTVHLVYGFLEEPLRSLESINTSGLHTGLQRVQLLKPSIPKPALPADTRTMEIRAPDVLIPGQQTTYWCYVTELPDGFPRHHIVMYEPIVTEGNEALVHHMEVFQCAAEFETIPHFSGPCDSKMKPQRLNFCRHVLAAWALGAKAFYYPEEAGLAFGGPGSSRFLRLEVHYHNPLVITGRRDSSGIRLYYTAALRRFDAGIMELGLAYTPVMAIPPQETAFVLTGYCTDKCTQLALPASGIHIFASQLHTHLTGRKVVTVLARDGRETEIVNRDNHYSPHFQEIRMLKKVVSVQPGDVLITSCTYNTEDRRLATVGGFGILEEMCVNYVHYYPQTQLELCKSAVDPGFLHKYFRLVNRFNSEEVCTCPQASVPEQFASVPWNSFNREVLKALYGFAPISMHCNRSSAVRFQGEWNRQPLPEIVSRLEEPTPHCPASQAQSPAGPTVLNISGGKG

[5] = tested on: Vaccinia virus; test: Antiviral activity against Vaccinia virus infected in African green monkey BSC-1 cells assessed as inhibition of virus multiplication at 12 ug/ml after 96 hrs by plaque reduction assay; type: functional; conditions: Orthopoxvirus vaccinia, BSC-1, 96 h
[6] = Cytotoxicity against Vaccinia virus infected African green monkey BSC1 cells at 100 ug/ml; type: cell-based; conditions: chlorocebus aethiops, bsc-1
[7] = tested on: Human alphaherpesvirus 1; test: Antiviral activity against HSV1 infected in African green monkey BSC-1 cells assessed as inhibition of virus multiplication at 50 ug/ml after 96 hrs by plaque reduction assay; type: functional; conditions: Human alphaherpesvirus 1, BSC-1, 96 h
[8] = tested on: Vaccinia virus; test: Antiviral activity against Vaccinia virus infected in African green monkey BSC-1 cells assessed as inhibition of virus multiplication at 25 ug/ml after 96 hrs by plaque reduction assay; type: functional; conditions: Orthopoxvirus vaccinia, BSC-1, 96 h
[9] = tested on: Human alphaherpesvirus 1; test: Antiviral activity against HSV1 infected in African green monkey BSC-1 cells assessed as inhibition of virus multiplication at 25 ug/ml after 96 hrs by plaque reduction assay; type: functional; conditions: Human alphaherpesvirus 1, BSC-1, 96 h
[10] = tested on: Vaccinia virus; test: Antiviral activity against Vaccinia virus infected in African green monkey BSC-1 cells assessed as inhibition of virus multiplication at 100 ug/ml after 96 hrs by plaque reduction assay; type: functional; conditions: Orthopoxvirus vaccinia, BSC-1, 96 h
[11] = tested on: Vaccinia virus; test: Antiviral activity against Vaccinia virus infected in African green monkey BSC-1 cells assessed as inhibition of virus multiplication at 6 ug/ml after 96 hrs by plaque reduction assay; type: functional; conditions: Orthopoxvirus vaccinia, BSC-1, 96 h
[12] = Cytotoxicity against HSV1 infected African green monkey BSC1 cells at 50 ug/ml; type: cell-based; conditions: chlorocebus aethiops, bsc-1
[13] = Cytotoxicity against Vaccinia virus infected African green monkey BSC1 cells at 25 ug/ml; type: cell-based; conditions: chlorocebus aethiops, bsc-1
[14] = Cytotoxicity against Vaccinia virus infected African green monkey BSC1 cells at 50 ug/ml; type: cell-based; conditions: chlorocebus aethiops, bsc-1
[15] = tested on: Vaccinia virus; test: Antiviral activity against Vaccinia virus infected in African green monkey BSC-1 cells assessed as inhibition of virus multiplication at 3 ug/ml after 96 hrs by plaque reduction assay; type: functional; conditions: Orthopoxvirus vaccinia, BSC-1, 96 h
[16] = Cytotoxicity against HSV1 infected African green monkey BSC1 cells at 25 ug/ml; type: cell-based; conditions: chlorocebus aethiops, bsc-1
[17] = tested on: Transmissible gastroenteritis virus; test: Antiviral activity against Transmissible gastroenteritis virus infected in pig at 25 mg/animal administered 3 times per day; type: functional, organism-based
In short: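 Piglets weighing 4-5 lb dosed at 25 mg/pig three times daily and challenged with virus. Weight and survival monitored against untreated controls over 72 h.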

[18] = tested on: Human alphaherpesvirus 1; test: Antiviral activity against HSV1 infected in mouse assessed as assessed as protection against viral infection; type: functional, organism-based
[19] = tested on: Vaccinia virus; test: Antiviral activity against Vaccinia virus infected in mouse assessed as assessed as protection against viral infection; type: functional, organism-based; conditions: Orthopoxvirus vaccinia
[20] = tested on: Sus scrofa; test: Toxicity in Transmissible gastroenteritis virus infected pig at 25 mg/animal administered 3 times per day; type: organism-based; conditions: in vivo
In short: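 Piglets (4-5 lb), four per treated group with two untreated controls, were given 25 mg/pig three times a day and challenged with virus. Body weight was followed from 24 h after challenge through 48 h, and animals were watched for signs of illness and for deaths.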

SMILES | inhibition at 12 µg/mL [1] [%] | inhibition at 6 µg/mL [2] [%] | inhibition at 50 µg/mL [3] [%] | IC50 [4] [µM] | inhibition at 12 µg/mL [5] [%] | Activity [6] | inhibition at 50 µg/mL [7] [%] | inhibition at 25 µg/mL [8] [%] | inhibition at 25 µg/mL [9] [%] | inhibition at 100 µg/mL [10] [%] | inhibition at 6 µg/mL [11] [%] | Activity [12] | Activity [13] | Activity [14] | inhibition at 3 µg/mL [15] [%] | Activity [16] | Activity [17] | Activity [18] | Activity [19] | Activity [20]
Cc1ccc(Cn2cnc(N)c3ncnc2-3)cc1 | 0 | 0 | 10 | 83.6 | 0 | Toxic | 0 | 8 | 0 | – | – | – | – | – | – | – | – | – | – | –
Nc1ncn(Cc2ccco2)c2ncnc1-2 | 0 | 0 | 0 | – | – | – | 0 | 0 | 0 | 0 | – | – | – | – | – | – | – | – | – | –
Nc1ncn(CC2CCCCC2)c2ncnc1-2 | 0 | 0 | 7 | 8.65 | 0 | – | 0 | 0 | 0 | – | – | – | – | – | – | – | – | – | – | –
Cc1ccccc1Cn1cnc(N)c2ncnc1-2 | 0 | 0 | 0 | 836 | 0 | Toxic | 30 | 0 | 0 | – | – | – | – | – | – | – | – | – | – | –
Nc1ncn(Cc2cccc(Cl)c2)c2ncnc1-2 | 0 | 0 | 37 | 7.7 | 0 | – | 45 | 16 | 0 | 100 | 0 | – | – | – | – | – | – | – | – | –
Nc1ncn(Cc2ccccc2)c2ncnc1-2 [3-BENZYLADENINE] | 0 | 0 | 3 | 8.88 | 0 | – | 0 | 0 | 0 | 3 | – | – | – | – | – | – | – | – | – | –
Nc1ncn(Cc2ccc(Cl)cc2Cl)c2ncnc1-2 | 0 | 0 | – | 680 | 0 | Toxic | – | – | 20 | – | 0 | Toxic | Toxic | Toxic | – | – | – | – | – | –
CCCCCCn1cnc(N)c2ncnc1-2 | 0 | 0 | 100 | 4.56 | 27 | Toxic | 16 | 77 | 0 | – | – | – | – | – | – | – | – | – | – | –
Nc1ncn(Cc2ccc(Cl)c(Cl)c2)c2ncnc1-2 | 0 | 0 | – | 6.8 | 100 | Toxic | – | – | 27 | – | 87 | Toxic | Toxic | Toxic | 47 | – | – | – | – | –
Cc1ccc(Cn2cnc(N)c3ncnc2-3)cc1C | 42 | 0 | – | 79 | 0 | Toxic | – | – | – | – | 0 | Toxic | Toxic | Toxic | 0 | Toxic | – | – | – | –
CCCCCn1cnc(N)c2ncnc1-2 | 0 | 0 | 72 | 2.44 | 33 | – | 3 | 35 | 0 | 96 | – | – | – | – | – | – | – | – | – | –
Nc1ncn(Cc2cccc(C(F)(F)F)c2)c2ncnc1-2 | – | – | – | 68.2 | – | – | – | – | – | – | – | – | – | – | – | – | – | – | – | –
Cc1cccc(Cn2cnc(N)c3ncnc2-3)c1 | 0 | 0 | 0 | 83.6 | 0 | Toxic | 9 | 0 | 0 | – | – | – | – | – | – | – | – | – | – | –
Nc1ncn(Cc2ccc(Cl)cc2)c2ncnc1-2 | 0 | 0 | 100 | 77 | 51 | Toxic | 15 | 70 | 0 | – | – | – | – | – | – | – | – | – | – | –
CCCCn1cnc(N)c2ncnc1-2 [3-BUTYLADENINE] | 0 | 0 | 0 | 105 | 0 | – | 0 | 0 | 0 | 1 | – | – | – | – | – | – | – | – | – | –
CC(C)CCn1cnc(N)c2ncnc1-2 | 0 | 0 | 7 | 974 | 0 | – | 27 | 7 | 0 | 8 | 0 | – | – | – | – | – | – | – | – | –
Nc1ncn(Cc2ccccc2Cl)c2ncnc1-2 | 42 | 0 | 100 | 770 | 0 | Toxic | 100 | 0 | 100 | – | 0 | – | – | – | 0 | – | – | – | – | –
Nc1ncn(Cc2ccccc2Br)c2ncnc1-2 | 100 | 71 | 100 | 658 | 34 | Toxic | 100 | 100 | 100 | – | 0 | – | – | – | 0 | – | inactive | inactive | inactive | Toxic
CCCn1cnc(N)c2ncnc1-2 [3-PROPYLADENINE] | 0 | 0 | 0 | 1130 | 0 | – | 0 | 0 | 0 | 0 | 0 | – | – | – | – | – | – | – | – | –
CCn1cnc(N)c2ncnc1-2 [3-ETHYLADENINE] | 0 | 0 | 0 | > 1230 | 0 | – | 0 | 0 | 0 | 0 | 0 | – | – | – | – | – | – | – | – | –
